Source: ChEMBL document CHEMBL1123985, “Oral absorption of cephalosporin antibiotics. 1. Synthesis, biological properties, and oral bioavailability of 7-(arylacetamido)-3-chloro cephalosporins in animals” (J Med Chem, 1988)
In brackets after ≈: the same amount, converted by molar mass.

Legend:
[1] = Minimum inhibitory concentration against sens CL strain of Haemophilus influenzae; type: functional
[2] = system: Mus musculus; test: Efficacy against mouse infected ip with park strain of Streptococcus pneumoniae administered sc to 19-21-g random sex ICR mice at 1 hr and 5 hr; type: functional
Outline: (§1)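 ICR mice, random sex, 19-21 g, challenged ip with 50-500 LC50 from a frozen organism pool; compound given sc or po at 1 and 5 h after challenge, five 2-fold dose levels, eight mice per level; ED50 derived.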

[3] = system: Staphylococcus epidermidis; test: Minimum inhibitory concentration against 222 strain of Staphylococcus epidermidis; type: functional
[4] = system: Canis familiaris; test: Area under plasma concentration vs time curve observed in female mongrel dogs after, iv administration of single 15 mg/kg dose; type: ADME, organism-based, Canis lupus familiaris; parameters: dose 15 mg/kg, route intravenous; conditions: dog, in vivo
Outline: (§2)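 Six female mongrel dogs (14-23 kg) fasted overnight, bladder catheterized; single 15 mg/kg solution doses by stomach tube (in water, total 500 mL) or cephalic vein (saline or pH 6.0 NaCl/phosphate/acetate buffer). Plasma sampled at intervals; activity by disk-plate agar diffusion against E. coli MB 3804, standards in dog serum or buffer. AUC μg min/mL, mean ± SEM; BA from iv vs po AUC and urinary recovery.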

[5] = Bioavailability in rat; type: ADME, organism-based; conditions: in vivo
Outline: (§3)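 Male Wistar rats (200-300 g), jugular-cannulated, upper GI emptied by light cycle; 20 mg/kg in saline (6 mg/mL) sc or orally. Urine collected in wire-bottom cages, assayed by B. subtilis agar well method. Mean ± SD recovery with N and range; bioavailability = oral over mean sc recovery.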

[6] = dose in urine (24-h urine excretion) in female mongrel dogs after, iv administration of single 15 mg/kg dose; type: ADME, organism-based, Canis lupus familiaris; parameters: dose 15 mg/kg, route intravenous; conditions: dog
Outline: (§4)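 Female mongrel dogs (n=6), bladder catheter; urine collected at intervals after single 15 mg/kg iv or oral solution dose, frozen; antibiotic activity by disk-plate agar diffusion against E. coli MB 3804 with standards in pH 6.0 buffer; percent of dose recovered in urine.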

[7] = Minimum inhibitory concentration against res 76 strain of Haemophilus influenzae; type: functional
[8] = Oral bioavailability in Rhesus monkey; type: ADME, organism-based, Macaca mulatta; conditions: in vivo
Outline: (§5)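 Rhesus monkeys, adult males, six animals per compound, each given drug orally and iv; fasted overnight. Single 30 mg/kg solution doses, by nasogastric tube (in water) or saphenous vein (in isotonic lactated Ringer). Plasma sampled at intervals, frozen at -70 °C, antibacterial activity by microbiological assay. AUC in μg min/mL; oral bioavailability from oral vs iv AUC.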

[9] = Mean plasma levels in rats at a time 5 min after iv administration of 100 mg/kg of probenecid 5 min prior to test compound; type: ADME, organism-based; parameters: dose 100 mg/kg, route intravenous; conditions: rat, read-out: Plasma level
Outline: (§6)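 Rats, jugular vein cannulated (two per group), test compound iv 20 mg/kg; probenecid 100 mg/kg iv 5 min before in treated groups. Heparinized plasma sampled at 5, 20, 40 min and 1, 2, 3 h, assayed microbiologically (B. subtilis agar well). AUC 0-3 h in μg min/mL; half-life in min.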

[10] = system: Klebsiella pneumoniae; test: Minimum inhibitory concentration against X68 strain of Klebsiella pneumoniae; type: functional
[11] = system: Mus musculus; test: Efficacy against mouse infected ip with park strain of Streptococcus pneumoniae administered po to 19-21-g random sex ICR mice at 1 hr and 5 hr; type: functional; outline: as §1
[12] = Mean plasma levels in rats 40 min after iv administration of 100 mg/kg of probenecid 5 min prior to test compound; type: ADME, organism-based; parameters: dose 100 mg/kg, route intravenous; conditions: rat, read-out: Plasma level; outline: as §6
[13] = Oral bioavailability in mouse; type: ADME, organism-based; conditions: in vivo
Outline: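 Male Cox mice given water and liquid diet overnight; 20 mg/kg in saline (2 mg/mL) sc or orally; urine from collection cages plus bladder contents over 2 h; activity by agar well assay with Bacillus subtilis ATCC 6633. Bioavailability from percent dose excreted in urine after oral vs parenteral dosing.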

[14] = system: Staphylococcus aureus; test: Minimum inhibitory concentration against 3055 strain of Staphylococcus aureus
[15] = system: Staphylococcus aureus; test: Minimum inhibitory concentration against X1.1 strain of Staphylococcus aureus; type: functional
[16] = system: Klebsiella aerogenes; test: Minimum inhibitory concentration against EB17 strain of Enterobacter aerogenes; type: functional
[17] = Area under plasma concentration vs time curve observed in rats for 0-3 h; type: ADME; parameters: time < 3 hr; conditions: rat; outline: as §6
[18] = system: Mus musculus; test: Efficacy against mouse infected ip with C203 strain of Streptococcus pyogenes, administered po to 19-21-g random sex ICR mice at 1 hr and 5 hr; type: functional; outline: as §1
[19] = Percent of urinary recovery in rats after, sc administration of single 20 mg/kg dose in solution (N,range); type: ADME, organism-based; parameters: dose 20 mg/kg, route subcutaneous; conditions: rat, urine, read-out: Recovery; outline: as §3
[20] = Area under plasma concentration vs time curve observed in Rhesus monkeys after, iv administration of single 30 mg/kg dose; type: ADME, organism-based, Macaca mulatta; parameters: dose 30 mg/kg, route intravenous; conditions: rhesus monkey; outline: as §5
[21] = system: Escherichia coli; test: Minimum inhibitory concentration against EC14 strain Escherichia coli; type: functional
[22] = system: Streptococcus pneumoniae; test: Minimum inhibitory concentration against Park strain of Streptococcus pneumoniae; type: functional
[23] = Mean plasma levels in rats 20 min after iv administration of 100 mg/kg of probenecid 5 min prior to test compound; type: ADME, organism-based; parameters: dose 100 mg/kg, route intravenous; conditions: rat, read-out: Plasma level; outline: as §6
[24] = Percent of urinary recovery in rats after, oral administration of single 20 mg/kg dose in solution (N,range); type: ADME, organism-based; parameters: dose 20 mg/kg, route oral; conditions: rat, urine, read-out: Recovery; outline: as §3
[25] = Half-life of the compound; type: ADME; outline: as §6
[26] = system: Mus musculus; test: Efficacy against mouse infected ip with 3055 strain of Staphylococcus aureus, administered po to 19-21-g random sex ICR mice at 1 hr and 5 hr; type: functional; outline: as §1
[27] = dose in urine (24-h urine excretion) in female mongrel dogs after, oral administration of single 15 mg/kg dose; type: ADME, organism-based, Canis lupus familiaris; parameters: dose 15 mg/kg, route oral; conditions: dog; outline: as §4
[28] = Mean plasma levels in rats 2 hr after iv administration of 100 mg/kg of probenecid 5 min prior to test compound; type: ADME, organism-based; parameters: dose 100 mg/kg, route intravenous; conditions: rat, read-out: Plasma level; outline: as §6
[29] = system: Streptococcus pyogenes; test: Minimum inhibitory concentration against Streptococcus pyogenes C203; type: functional
[30] = system: Salmonella; test: Minimum inhibitory concentration against X514 strain of Salmonella; type: functional
[31] = system: Mus musculus; test: Efficacy against mouse infected ip with C203 strain of Streptococcus pyogenes, administered sc to 19-21-g random sex ICR mice at 1 hr and 5 hr; type: functional; outline: as §1
[32] = Mean plasma levels in rats 3h after intravenous administration of 20 mg/kg of compound; type: ADME, organism-based; parameters: dose 20 mg/kg, route intravenous; conditions: rat, read-out: Plasma level; outline: as §6
[33] = Mean plasma levels in rats 1 hr after iv administration of 100 mg/kg of probenecid 5 min prior to test compound; type: ADME, organism-based; parameters: dose 100 mg/kg, route intravenous; conditions: rat, read-out: Plasma level; outline: as §6
[34] = system: Staphylococcus epidermidis; test: Minimum inhibitory concentration against Epil strain of Staphylococcus epidermidis; type: functional
[35] = system: Canis familiaris; test: Area under plasma concentration vs time curve observed in female mongrel dogs after, oral administration of single 15 mg/kg dose; type: ADME, organism-based, Canis lupus familiaris; parameters: dose 15 mg/kg, route oral; conditions: dog, in vivo; outline: as §2
[36] = Area under plasma concentration vs time curve observed in Rhesus monkeys after oral administration of single 30 mg/kg dose; type: ADME, organism-based, Macaca mulatta; parameters: dose 30 mg/kg, route oral; conditions: rhesus monkey; outline: as §5
[37] = system: Mus musculus; test: Efficacy against mouse infected ip with 3055 strain of Staphylococcus aureus, administered sc to 19-21-g random sex ICR mice at 1 hr and 5 hr; type: functional; outline: as §1
[38] = system: Staphylococcus aureus; test: Minimum inhibitory concentration against S13E strain of Staphylococcus aureus; type: functional
[39] = Minimum inhibitory concentration against N9 strain of Shigella sonnei; type: functional
[40] = in vivo; conditions: rat
[41] = system: Streptococcus pneumoniae; test: Minimum inhibitory concentration against park strain of Streptococcus pneumoniae
[42] = system: Streptococcus pyogenes; test: Minimum inhibitory concentration against C203 strain of Streptococcus pyogenes
[43] = system: Staphylococcus aureus; test: Minimum inhibitory concentration against V41 strain of Staphylococcus aureus; type: functional

CC1(C)S[C@@H]2[C@H](NC(=O)COc3ccccc3)C(=O)N2[C@H]1C(=O)O [PENICILLIN V]
MIC [1]: 64 µg/mL (≈ 183 µM) | ED50 [2]: 2.1 mg/kg | MIC [3]: 0.06 µg/mL (≈ 0.171 µM) | AUC [4]: 25300 ng·h/mL | bioavailability [5]: 11.6% | dose excreted [6]: 32% | MIC [7]: > 128 µg/mL | bioavailability [8]: 5.5% | concentration at 5 min [9]: 59000 ng/mL | MIC [10]: > 128 µg/mL | ED50 [11]: 2.8 mg/kg | concentration at 40 min [12]: 14100 ng/mL | bioavailability [13]: 29% | MIC [14]: 0.04 µg/mL (≈ 0.114 µM) | MIC [15]: 0.06 µg/mL (≈ 0.171 µM) | MIC [16]: > 128 µg/mL | AUC at 3 h [17]: 32000 ng·h/mL | ED50 [18]: 0.62 mg/kg | dose excreted [19]: 22.5% | AUC [20]: 43000 ng·h/mL | MIC [21]: > 128 µg/mL | MIC [22]: 16 µg/mL (≈ 45.7 µM) | concentration at 20 min [23]: 30400 ng/mL | dose excreted [24]: 2.6% | half-life [25]: 19.4 min | ED50 [26]: 0.5 mg/kg | dose excreted [27]: 4.9% | concentration at 2 h [28]: 800 ng/mL | MIC [29]: 0.06 µg/mL (≈ 0.171 µM) | MIC [30]: > 128 µg/mL | ED50 [31]: 0.16 mg/kg | concentration at 3 h [32]: < 300 ng/mL | concentration at 1 h [33]: 6800 ng/mL | MIC [34]: 0.125 µg/mL (≈ 0.357 µM) | AUC [35]: 3000 ng·h/mL | AUC [36]: 2330 ng·h/mL | ED50 [37]: 0.04 mg/kg | MIC [38]: 16 µg/mL (≈ 45.7 µM) | MIC [39]: > 128 µg/mL | bioavailability [40]: 34% | MIC [41]: 0.02 µg/mL (≈ 0.0571 µM) | MIC [42]: 0.06 µg/mL (≈ 0.171 µM) | MIC [43]: 32 µg/mL (≈ 91.3 µM)
